pIC50: −log10 of the molar value.
Key:
[1] = Growth inhibition of human M14 cells at 10 uM after 48 hrs by SRB assay relative to control; format: functional; conditions: M14, 48 h, read-out: GI
Procedure, shortened: (§1)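 NCI 60-cell-line panel, nine tumor subpanels; compounds tested at a single dose of 10 μM in the primary screen.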

[2] = test system: Cancer cell lines; assay: Potency index, ratio of 5-fluorouracil GI50 to compound GI50 for human colon cancer cells; format: functional
Procedure, shortened: (§2)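 GI50 for each cell line came from NCI panel testing over a 5-log dose range, with 5-fluorouracil tested alongside as the reference drug. The index relates the 5-fluorouracil GI50 to the compound GI50 within each tumour subpanel.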

[3] = Growth inhibition of human NCI-H460 cells at 10 uM after 48 hrs by SRB assay relative to control; format: functional; conditions: NCI-H460, 48 h, read-out: GI; procedure, shortened: as §1
[4] = test system: Cancer cell lines; assay: Potency index, ratio of 5-fluorouracil GI50 to compound GI50 for human prostate cancer cells; format: functional; procedure, shortened: as §2
[5] = test system: Cancer cell lines; assay: Potency index, ratio of 5-fluorouracil GI50 to compound GI50 for human non-small cell lung cancer cells; format: functional; procedure, shortened: as §2
[6] = Growth inhibition of human UACC62 cells at 10 uM after 48 hrs by SRB assay relative to control; format: functional; conditions: UACC-62, 48 h, read-out: GI
Procedure, shortened: (§3)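 Primary screen across the full NCI 60 human tumour cell line panel, which covers nine tumour subpanels. A single dose of 10 μM was applied to each line, and growth was recorded for each cell line.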

[7] = Growth inhibition of human SF539 cells at 10 uM after 48 hrs by SRB assay relative to control; format: functional; conditions: SF-539, 48 h, read-out: GI; procedure, shortened: as §1
[8] = Growth inhibition of human MDA-MB-231 cells at 10 uM after 48 hrs by SRB assay relative to control; format: functional; conditions: MDA-MB-231, 48 h, read-out: GI; procedure, shortened: as §1
[9] = Growth inhibition of human KM12 cells at 10 uM after 48 hrs by SRB assay relative to control; format: functional; conditions: KM12, 48 h, read-out: GI; procedure, shortened: as §1
[10] = Growth inhibition of human U251 cells at 10 uM after 48 hrs by SRB assay relative to control; format: functional; conditions: U-251, 48 h, read-out: GI; procedure, shortened: as §3
[11] = Growth inhibition of human PC3 cells at 10 uM after 48 hrs by SRB assay relative to control; format: functional; conditions: PC-3, 48 h, read-out: GI; procedure, shortened: as §1
[12] = Growth inhibition of human NCI-322M cells at 10 uM after 48 hrs by SRB assay relative to control; format: functional; conditions: read-out: GI; procedure, shortened: as §1
[13] = Growth inhibition of human SF295 cells at 10 uM after 48 hrs by SRB assay relative to control; format: functional; conditions: SF-295, 48 h, read-out: GI; procedure, shortened: as §1
[14] = test system: Cancer cell lines; assay: Potency index, ratio of 5-fluorouracil GI50 to compound GI50 for human breast cancer cells; format: functional; procedure, shortened: as §2
[15] = test system: Cancer cell lines; assay: Potency index, ratio of 5-fluorouracil GI50 to compound GI50 for human ovarian cancer cells; format: functional; procedure, shortened: as §2
[16] = Growth inhibition of human OVCAR8 cells at 10 uM after 48 hrs by SRB assay relative to control; format: functional; conditions: OVCAR-8, 48 h, read-out: GI; procedure, shortened: as §1
[17] = Growth inhibition of human Caki1 cells at 10 uM after 48 hrs by SRB assay relative to control; format: functional; conditions: CAKI-1, 48 h, read-out: GI; procedure, shortened: as §1
[18] = Growth inhibition of human SK-MEL-28 cells at 10 uM after 48 hrs by SRB assay relative to control; format: functional; conditions: SK-MEL-28, 48 h, read-out: GI; procedure, shortened: as §3
[19] = Growth inhibition of human IGROV1 cells at 10 uM after 48 hrs by SRB assay relative to control; format: functional; conditions: IGROV-1, 48 h, read-out: GI; procedure, shortened: as §1
[20] = Growth inhibition of human SW620 cells at 10 uM after 48 hrs by SRB assay relative to control; format: functional; conditions: SW-620, 48 h, read-out: GI; procedure, shortened: as §3
[21] = Growth inhibition of human leukemia cells after 48 hrs by SRB assay; format: functional; conditions: Leukemia cell
Procedure, shortened: (§4)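 Follow-up NCI panel testing over a 5-log dose range for each cell line. GI50, TGI and LC50 were monitored, with 5-fluorouracil run as the positive control. Values are grouped by tumour subpanel.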

[22] = Growth inhibition of human melanoma cells after 48 hrs by SRB assay; format: functional; conditions: Melanoma cell; procedure, shortened: as §4
[23] = Growth inhibition of human HOP92 cells at 10 uM after 48 hrs by SRB assay relative to control; format: functional; conditions: HOP-92, 48 h, read-out: GI; procedure, shortened: as §1
[24] = Growth inhibition of human breast cancer cells after 48 hrs by SRB assay; format: functional; conditions: Cancer cell lines; procedure, shortened: as §4
[25] = Growth inhibition of human HCT15 cells at 10 uM after 48 hrs by SRB assay relative to control; format: functional; conditions: HCT-15, 48 h, read-out: GI; procedure, shortened: as §1
[26] = test system: Melanoma cell; assay: Potency index, ratio of 5-fluorouracil GI50 to compound GI50 for human melanoma cells; format: functional; procedure, shortened: as §2
[27] = Growth inhibition of human renal cancer cells after 48 hrs by SRB assay; format: functional; conditions: Cancer cell lines; procedure, shortened: as §4
[28] = Growth inhibition of human HT-29 cells at 10 uM after 48 hrs by SRB assay relative to control; format: functional; conditions: HT-29, 48 h, read-out: GI; procedure, shortened: as §1
[29] = Growth inhibition of human HCC2998 cells at 10 uM after 48 hrs by SRB assay relative to control; format: functional; conditions: HCC 2998, 48 h, read-out: GI; procedure, shortened: as §1
[30] = Growth inhibition of human RPMI8226 cells at 10 uM after 48 hrs by SRB assay relative to control; format: functional; conditions: RPMI-8226, 48 h, read-out: GI; procedure, shortened: as §1
[31] = biological target: T1, Dihydrofolate reductase (Bos taurus, UniProt P00376); assay: Inhibition of bovine liver DHFR preincubated for 2 mins followed by addition of FH2 as substrate and NADPH
T1 sequence (P00376 whole entry): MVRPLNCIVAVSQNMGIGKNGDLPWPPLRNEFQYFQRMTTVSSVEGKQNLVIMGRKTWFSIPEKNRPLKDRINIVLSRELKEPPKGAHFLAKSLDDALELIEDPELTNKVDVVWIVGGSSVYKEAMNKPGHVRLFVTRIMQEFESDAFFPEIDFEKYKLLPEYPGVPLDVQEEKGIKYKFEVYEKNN

[32] = test system: Cancer cell lines; assay: Potency index, ratio of 5-fluorouracil GI50 to compound GI50 for human renal cancer cells; format: functional; procedure, shortened: as §2
[33] = Growth inhibition of human MCF7 cells at 10 uM after 48 hrs by SRB assay relative to control; format: functional; conditions: MCF7, 48 h, read-out: GI; procedure, shortened: as §1
[34] = Growth inhibition of human prostate cancer cells after 48 hrs by SRB assay; format: functional; conditions: Cancer cell lines; procedure, shortened: as §4

**Q.** What does the source list for `COc1cc(CSc2nc3ccc(Cl)cc3c(=O)n2Cc2ccccc2)cc(OC)c1OC`?
**A.** inhibition of growth at 10 µM [1]: 64.7%; RatioGI50 [2]: 2 - 10; inhibition of growth at 10 µM [3]: 79.5%; RatioGI50 [4]: 2 - 10; RatioGI50 [5]: 2 - 10; inhibition of growth at 10 µM [6]: 84.8%; inhibition of growth at 10 µM [7]: 94.2%; inhibition of growth at 10 µM [8]: 61.2%; inhibition of growth at 10 µM [9]: 76.4%; inhibition of growth at 10 µM [10]: 67.2%; inhibition of growth at 10 µM [11]: 44.9%; inhibition of growth at 10 µM [12]: 52.5%; inhibition of growth at 10 µM [13]: 71.1%; RatioGI50 [14]: 2 - 10; RatioGI50 [15]: 2 - 10; inhibition of growth at 10 µM [16]: 47.1%; inhibition of growth at 10 µM [17]: 73.3%; inhibition of growth at 10 µM [18]: 56.3%; inhibition of growth at 10 µM [19]: 64.7%; inhibition of growth at 10 µM [20]: 71.4%; GI50 [21]: 3 µM; TGI [21]: 87.9 µM; CC50 ([21]; read-out: LC50 (the source's name)): > 100 µM; GI50 [22]: 4.4 µM; LC50 [22]: 98.9 µM; TGI [22]: 55.2 µM; inhibition of growth at 10 µM [23]: 28.7%; GI50 [24]: 3.3 µM; LC50 [24]: > 100 µM; TGI [24]: 59.1 µM; inhibition of growth at 10 µM [25]: 75.1%; RatioGI50 [26]: 2 - 10; GI50 [27]: 4.4 µM; LC50 [27]: 96.5 µM; TGI [27]: 52.3 µM; inhibition of growth at 10 µM [28]: 88.3%; inhibition of growth at 10 µM [29]: 50%; inhibition of growth at 10 µM [30]: 31.3%; pIC50 [31]: 5.40; RatioGI50 [32]: 2 - 10; inhibition of growth at 10 µM [33]: 85.7%; GI50 [34]: 4 µM; LC50 (concentration killing 50% of cells) [34]: > 100 µM; TGI [34]: > 100 µM

From ChEMBL document CHEMBL3860041, “Synthesis, biological evaluation and molecular modeling study of some new methoxylated 2-benzylthio-quinazoline-4(3H)-ones as nonclassical antifolates” (Bioorg Med Chem Lett, 2016)
